Paper PMC8378419 (ACS chemical neuroscience, 2019)

Columns and labels:
[1] = molecular target: T1, hD3 (Homo sapiens, UniProt P35462); test: radioligand competition, [3H]N-methylspiperone; assay type: binding; conditions: Cheng-Prusoff
Method in brief: (§1)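 Radioligand displacement used [3H]N-methylspiperone at human D3 or D4 receptors stably expressed in HEK293 cells. Samples were run in triplicate. IC50 values were converted to Ki with the Cheng–Prusoff equation and given as pKi (−logKi).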

[2] = molecular target: T2, hD4 (Homo sapiens, UniProt P21917); test: radioligand competition, [3H]N-methylspiperone; assay type: binding; conditions: Cheng-Prusoff
T2 sequence (P21917 1-419): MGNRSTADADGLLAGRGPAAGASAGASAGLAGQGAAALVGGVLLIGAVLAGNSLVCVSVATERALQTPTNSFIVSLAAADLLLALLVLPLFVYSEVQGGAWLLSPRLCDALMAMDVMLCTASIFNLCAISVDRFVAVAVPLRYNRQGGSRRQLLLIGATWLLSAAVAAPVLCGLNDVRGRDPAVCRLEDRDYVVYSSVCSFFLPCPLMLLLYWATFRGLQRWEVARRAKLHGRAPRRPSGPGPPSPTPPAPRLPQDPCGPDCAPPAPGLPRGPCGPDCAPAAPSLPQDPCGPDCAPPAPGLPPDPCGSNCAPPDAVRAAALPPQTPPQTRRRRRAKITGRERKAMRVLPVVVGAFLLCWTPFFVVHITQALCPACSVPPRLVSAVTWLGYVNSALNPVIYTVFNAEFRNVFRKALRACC
Method in brief: as §1

[3] = molecular target: T3, 5-HT1A (Homo sapiens, UniProt P08908); test: radioligand competition, [3H]8-OH-DPAT; assay type: binding; conditions: Cheng-Prusoff
T3 sequence (P08908 1-422): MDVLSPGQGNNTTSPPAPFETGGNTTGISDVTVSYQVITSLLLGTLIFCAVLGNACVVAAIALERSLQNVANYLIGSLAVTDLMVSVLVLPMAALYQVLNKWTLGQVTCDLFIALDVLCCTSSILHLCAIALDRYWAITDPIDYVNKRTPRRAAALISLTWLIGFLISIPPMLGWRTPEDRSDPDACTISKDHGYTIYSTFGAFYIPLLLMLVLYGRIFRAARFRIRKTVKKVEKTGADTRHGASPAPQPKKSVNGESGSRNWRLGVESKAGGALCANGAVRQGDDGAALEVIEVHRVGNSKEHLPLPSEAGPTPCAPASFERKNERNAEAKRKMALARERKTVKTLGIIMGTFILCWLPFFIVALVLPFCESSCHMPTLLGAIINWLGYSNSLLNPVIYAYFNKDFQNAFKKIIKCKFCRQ
Method in brief: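 Human cloned 5-HT1A receptors expressed in HeLa cells were labelled with [3H]8-OH-DPAT and displaced by the test compound. Each experiment was run in triplicate.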

[4] = molecular target: T4, α1b-AR (Homo sapiens, UniProt P35368); test: radioligand competition, [3H]prazosin; assay type: binding; conditions: Cheng-Prusoff
T4 sequence (P35368 1-520): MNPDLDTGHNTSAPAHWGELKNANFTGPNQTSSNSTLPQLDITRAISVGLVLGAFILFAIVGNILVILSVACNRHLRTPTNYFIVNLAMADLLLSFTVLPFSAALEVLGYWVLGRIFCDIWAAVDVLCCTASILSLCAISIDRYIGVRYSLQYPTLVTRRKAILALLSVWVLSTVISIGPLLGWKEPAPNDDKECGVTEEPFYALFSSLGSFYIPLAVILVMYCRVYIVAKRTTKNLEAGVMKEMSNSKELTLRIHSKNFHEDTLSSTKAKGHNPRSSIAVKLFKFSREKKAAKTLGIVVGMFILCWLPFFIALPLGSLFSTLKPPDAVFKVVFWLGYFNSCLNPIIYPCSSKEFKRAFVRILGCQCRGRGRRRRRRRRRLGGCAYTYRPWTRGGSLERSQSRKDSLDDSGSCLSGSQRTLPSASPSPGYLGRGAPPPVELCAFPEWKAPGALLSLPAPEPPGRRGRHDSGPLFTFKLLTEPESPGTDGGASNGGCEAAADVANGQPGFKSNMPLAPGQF
Method in brief: (§2)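 Binding was measured with [3H]prazosin on cloned human α1-adrenoceptor subtypes expressed in CHO cells. Each experiment was run in triplicate.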

[5] = molecular target: T5, α1a-AR (Homo sapiens, UniProt P35348); test: radioligand competition, [3H]prazosin; assay type: binding; conditions: Cheng-Prusoff
T5 sequence (P35348 1-466): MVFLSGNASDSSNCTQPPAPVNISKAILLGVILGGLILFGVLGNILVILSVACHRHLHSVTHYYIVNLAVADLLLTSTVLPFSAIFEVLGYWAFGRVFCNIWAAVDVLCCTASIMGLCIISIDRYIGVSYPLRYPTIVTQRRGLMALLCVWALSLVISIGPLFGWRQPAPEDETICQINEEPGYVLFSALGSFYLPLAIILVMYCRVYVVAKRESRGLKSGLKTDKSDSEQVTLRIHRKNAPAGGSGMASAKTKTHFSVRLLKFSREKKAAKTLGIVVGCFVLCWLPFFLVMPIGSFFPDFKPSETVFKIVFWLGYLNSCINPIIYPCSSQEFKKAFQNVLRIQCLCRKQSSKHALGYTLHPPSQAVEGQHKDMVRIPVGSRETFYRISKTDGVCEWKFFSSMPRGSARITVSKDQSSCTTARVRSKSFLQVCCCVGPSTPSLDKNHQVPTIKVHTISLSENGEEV
Method in brief: as §2

[6] = molecular target: T6, α1d-AR (Homo sapiens, UniProt P25100); test: radioligand competition, [3H]prazosin; assay type: binding; conditions: Cheng-Prusoff
T6 sequence (P25100 1-572): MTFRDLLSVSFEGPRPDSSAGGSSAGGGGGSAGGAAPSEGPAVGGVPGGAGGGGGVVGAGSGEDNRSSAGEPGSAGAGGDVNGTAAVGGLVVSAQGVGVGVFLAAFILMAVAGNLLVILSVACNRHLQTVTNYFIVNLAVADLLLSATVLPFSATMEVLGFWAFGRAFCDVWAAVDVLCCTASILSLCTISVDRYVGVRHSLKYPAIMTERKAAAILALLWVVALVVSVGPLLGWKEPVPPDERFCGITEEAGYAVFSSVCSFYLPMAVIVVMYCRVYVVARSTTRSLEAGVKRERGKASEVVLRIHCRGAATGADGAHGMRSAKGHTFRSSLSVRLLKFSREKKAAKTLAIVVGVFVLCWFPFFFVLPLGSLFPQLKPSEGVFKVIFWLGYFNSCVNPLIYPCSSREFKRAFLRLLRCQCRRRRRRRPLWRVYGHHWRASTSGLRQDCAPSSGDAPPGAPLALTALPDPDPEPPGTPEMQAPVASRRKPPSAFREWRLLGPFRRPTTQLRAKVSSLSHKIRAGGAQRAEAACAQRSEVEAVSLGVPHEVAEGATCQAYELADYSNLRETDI
Method in brief: as §2

[7] = molecular target: D1 (Homo sapiens, UniProt P21728); test: cAMP assay; assay type: cell-based; conditions: antagonist
Chain of D1 (P21728 whole entry): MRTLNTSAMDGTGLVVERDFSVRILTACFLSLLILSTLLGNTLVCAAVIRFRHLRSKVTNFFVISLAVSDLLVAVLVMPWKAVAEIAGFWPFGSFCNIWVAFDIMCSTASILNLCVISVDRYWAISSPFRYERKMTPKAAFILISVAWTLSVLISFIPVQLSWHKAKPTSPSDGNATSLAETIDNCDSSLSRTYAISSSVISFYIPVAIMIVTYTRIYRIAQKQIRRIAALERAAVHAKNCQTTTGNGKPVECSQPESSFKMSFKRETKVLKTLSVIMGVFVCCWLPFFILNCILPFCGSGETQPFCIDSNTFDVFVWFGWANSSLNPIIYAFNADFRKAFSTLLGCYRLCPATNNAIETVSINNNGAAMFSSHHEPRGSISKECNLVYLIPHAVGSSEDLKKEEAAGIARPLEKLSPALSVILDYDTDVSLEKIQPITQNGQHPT

[8] = molecular target: T3, 5-HT1A; test: […]GTPγS binding; assay type: biochemical; conditions: agonist
[9] = molecular target: T1, hD3; test: mitogenesis assay; assay type: cell-based; conditions: full agonist

T1 sequence (P35462 whole entry): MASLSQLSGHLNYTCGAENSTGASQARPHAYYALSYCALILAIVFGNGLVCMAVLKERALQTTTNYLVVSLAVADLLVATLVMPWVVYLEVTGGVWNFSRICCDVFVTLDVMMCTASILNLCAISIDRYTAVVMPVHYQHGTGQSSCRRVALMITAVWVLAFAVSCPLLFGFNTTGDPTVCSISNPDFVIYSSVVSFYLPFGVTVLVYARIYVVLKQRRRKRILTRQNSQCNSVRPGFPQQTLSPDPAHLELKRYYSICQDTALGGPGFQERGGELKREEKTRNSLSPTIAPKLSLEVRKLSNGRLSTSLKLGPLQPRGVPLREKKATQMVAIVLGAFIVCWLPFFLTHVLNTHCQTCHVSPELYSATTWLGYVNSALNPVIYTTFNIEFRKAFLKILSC

Row | SMILES | pKi, human cloned receptor / D3 [1] | pKi, human cloned receptor / D4 [2] | pKi, human cloned receptor / 5-HT1A [3] | pKi, human cloned receptor / D2 [4] | pKi, human cloned receptor / α1 ^a [5] | pKi, human cloned receptor / α1 ^d [6] | Functional profile of 8 / pEC50 (pIC50) [7] | Functional profile of 8 / pEC50 (pIC50) [8] | Functional profile of 8 / pEC50 (pIC50) [9] | pKi, human cloned receptor / α1 ^a [4] | pKi, human cloned receptor / D3 [4] | pKi, human cloned receptor / D3 [5] | pKi, human cloned receptor / D3 [6]
1 | COc1cccc(OC)c1OCCNCC1COCC(c2ccccc2)(c2ccccc2)O1 (centres unmarked) [compound 2, 2] | 6.34 | 5.77 |  |  |  |  |  |  |  |  |  |  | 
2 | c1ccc(OCCNCC2COCC(c3ccccc3)(c3ccccc3)O2)cc1 (centres unmarked) [compound 4, N-((6,6-diphenyl-1,4-dioxan-2-yl)methyl)-2-phenoxyethan-1-amine] | 7.92 |  |  |  |  |  |  |  |  |  |  |  | 
3 | COc1cccc(OCCNCC2COCC(c3ccccc3)(c3ccccc3)O2)c1 (centres unmarked) [compound 7, N-((6,6-Diphenyl-1,4-dioxan-2-yl)methyl)-2-(3-methoxyphenoxy)ethanamine] | 7.37 | 6.45 | 8.91 | < 6 | 6.41 | 6.98 |  |  |  |  |  |  | 
4 | Oc1cccc(OCCNCC2COCC(c3ccccc3)(c3ccccc3)O2)c1 (centres unmarked) [compound 8, 3-(2-(((6,6-Diphenyl-1,4-dioxan-2-yl)methyl)amino)ethoxy)phenol] |  |  |  |  | < 6 | 6.56 | 5.49 ± 0.10 | 8.28 ± 0.15 | 8.99 ± 0.09 | < 6 |  |  | 
5 | COc1ccc(OCCNCC2COCC(c3ccccc3)(c3ccccc3)O2)cc1 (centres unmarked) [compound 9, N-((6,6-Diphenyl-1,4-dioxan-2-yl)methyl)-2-(4-methoxyphenoxy)ethanamine] | 6.41 | 6.45 | 7.17 |  |  |  |  |  |  |  | < 6 | < 6 | < 6
6 | Oc1ccc(OCCNCC2COCC(c3ccccc3)(c3ccccc3)O2)cc1 (centres unmarked) [compound 10, 10] | 7.37 | 6.49 | 7.59 | < 6 | 6.56 | 7.01 |  |  |  |  |  |  | 
7 | COc1cccc(OCCNCC2COCC(c3ccccc3)(c3ccccc3)O2)c1OC (centres unmarked) [compound 11, 2-(2,3-Dimethoxyphenoxy)-N-((6,6-diphenyl-1,4-dioxan-2-yl)methyl)ethanamine] | 6.79 | 6.87 |  |  |  |  |  |  |  |  |  |  | 
8 | COc1ccc(OCCNCC2COCC(c3ccccc3)(c3ccccc3)O2)cc1OC (centres unmarked) [compound 12, 2-(3,4-Dimethoxyphenoxy)-N-((6,6-diphenyl-1,4-dioxan-2-yl)methyl)ethanamine] | 6.10 | 5.84 | 7.71 |  |  |  |  |  |  |  | < 6 | < 6 | < 6
9 | c1ccc(C2(c3ccccc3)COCC(CNCCOc3ccc4c(c3)OCO4)O2)cc1 (centres unmarked) [compound 13, 2-(Benzo[d][1,3]dioxol-5-yloxy)-N-((6,6-diphenyl-1,4-dioxan-2-yl)methyl)ethanamine] | 6.99 | 6.79 | 8.04 | < 6 | 6.32 | 6.81 |  |  |  |  |  |  | 
